Columns and labels:
[1] = folding enthalpy; higher = less favourable; fluorescence melt of hairpins on a sequencing array, two-state fit; settings: sodium 0.088 M
In short: (§1)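 Library hairpins on a sequenced MiSeq flow cell carried annealed Cy3 and quencher oligos, and their Cy3 fluorescence was imaged in 50 mM Na-HEPES pH 8.0 with 25 mM NaCl, in 2.5 °C steps up to 60 °C. Signals were normalised to Cy3 before quenching and to control constructs. Melting temperature and folding enthalpy were obtained from bootstrapped two-state fits, combined by inverse-variance weighting across four replicates, and the fitted temperatures were then raised by 9.35 °C to match UV melts.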

[2] = melting temperature; fluorescence melt of hairpins on a sequencing array, two-state fit, raised by 9.35 °C to match UV melts; settings: sodium 0.088 M
In short: as §1

Sequence	folding enthalpy [1] [kcal/mol]	Tm [2] [°C]
GGTTGCGAAAGCAACACC ((((((....)))..)))	-8.28	50
GATCCTGCAGAGGATC ((((((....))))))	-39.5	56
GGCCCCGAAAGGGATGCC ((((((....)))..)))	-22.2	56.8
GTACATCGAAAGATTAC (((.(((....))))))	-20.3	32.1
GTGCCTGGAAACAGGTGC (..((((....))))..)	-23.2	48.9
GCGGAGACGAAAGTCCGC (((..(((....))))))	-32	58.5
GATCGCACTCGCGATC ((((((....))))))	-34.7	68.4
GTGGTCGAAAGACACAC ((((((....))).)))	-26.6	50.3
GTCGGCGAAAGCCGTGAC ((((((....)))..)))	-8.14	41.1
GATCTAAAGATAGATC ((((((....))))))	-16.5	30.6
GCTCTCGGAAACGGGAGC ((((.((....)).))))	-41.3	57.4
GGAGCCGAAAGGCGGTCC ((((((....)))..)))	-9.55	48.1
GTAGCTCGAAAGAGGTAC (((.(((....))).)))	-38	56.7
GTATCACGAAAGTGTAC (((.(((....))))))	-18.1	42.6
GCACATCGAAAGATCTGC (((.(((....))).)))	-28.3	36
GCAAAGGGAAACCTCTGC (((.(((....))).)))	-19.1	33.8
GAATAGGAAACTATTC ((((((....))))))	-31	40.7
GAGGCCGAAAGGCTCCTC ((((((....)))..)))	-10.2	40.8
CCCTTGAAAAAGGG (((((....)))))	-16.9	47.2
GCACAGGGAAACCCGTGC ((((.((....)).))))	-36.8	55.4
GCTAGGCGAAAGCATCGC ((.(.((....)).).))	-15.9	38
GACTGCGAAAGCAAGGTC ((((((....)))..)))	-15.3	45.1
GGTGACTCGAAAGAGACC (((..(((....))))))	-16.5	33

Sequence	folding enthalpy [1] [kcal/mol]	Tm [2] [°C]
GCCCCGCGAAAGCTAGGC (((..((....))..)))	-18.7	45
GCTACTCGAAAGAGAAGC (((.(((....))).)))	-28.6	50.4
GGCCGGCGAAAGCCGCC (((.(((....))))))	-12	65.3
GATCCATGAGTGGATC ((((((....))))))	-35.3	55
GGGCTGCGAAAGCACCCC (((.(((....))).)))	-18.2	57.3
GATCTCACAGGAGATC ((((((....))))))	-34	51.7
GTATCAGGAAACCGATAC (((((.(....).)))))	-30.7	38.1
GGGTGGGGAAACTCGCCC (((.(.(....).).)))	-30.9	47.6
GGTACGGAAACGTACC ((((((....))))))	-37.8	65.8
GCCTACCCGAAAGGGGGC (((..(((....))))))	-17.3	52.4
GATCTGTAATCAGATC ((((((....))))))	-37.6	48.2
GCTGTGCGAAAGCGCCGC ((.(.((....)).).))	-18.6	49.6
GGCAGAGGAAACTCTGCC (((((((....)))))))	-40.2	67.6
GATCAGACGAAAGTCATC (((..(((....))))))	-9.11	23.3
GGCAGCGGAAACACTGCC (((((.(....).)))))	-41	55.1
GCTAGGCGAAAGCACAGC (((..((....))..)))	-19.4	46.3
GGGAGTGGAAACGCTCCC (((((.(....).)))))	-38.9	58
GATCAATTACTTGATC ((((((....))))))	-31.4	44
GATCCGTAGTCGGATC ((((((....))))))	-36	57
GTGATATCGAAAGATCAC (((..(((....))))))	-27.8	37.1
GTATGCGAAAGCAAGTAC ((((((....)))..)))	-8.53	26.1
GTCGCATCGAAAGATGAC (((..(((....))))))	-13.4	28.9
GATCTGGAACCAGATC ((((((....))))))	-38.5	53.9

Sequence	folding enthalpy [1] [kcal/mol]	Tm [2] [°C]
GATCTCACGCGAGATC ((((((....))))))	-41.7	52.7
GAGTACGGAAACGTACCC (.(((((....))))).)	-15.5	42.2
GGCAGCGAAAGCTCAGCC ((((((....)))..)))	-18.4	51
GATCACATGGTGATC ((((((...))))))	-37	61.1
GTGCCCGAAAGGGTGCAC ((((((....)))..)))	-14.6	55.3
GACGACCGAAAGGTGTC (((.(((....))))))	-26.5	52.2
GTAAGCCGAAAGGCATAC (((.(((....))).)))	-18.4	46.6
GTGCGAGGAAACCCACAC (((.(.(....).).)))	-10.4	24.6
GCGTTATCGAAAGATCGC (((..(((....))))))	-26.1	44.3
GGCCATCGAAAGATGCC (((.(((....))))))	-19.8	54.9
GATCGGCTGCCCGATC ((((((....))))))	-31.2	56.2
GAGCTTGCGAAAGCACTC (((..(((....))))))	-10.9	39.7
GCGATTCCTCGC ((((....))))	-22.4	49.5
GATCCCATCTGGGATC ((((((....))))))	-36.2	62.6
GGGTTTCGAAAGAAGCCC (((.(((....))).)))	-44.4	57.1
AATGCGAAAGCATT (((((....)))))	-15.3	64.9
GATCACGGAAGTGATC ((((((....))))))	-29.3	68.9
GTCACCGAAAGGTTGAC ((((((....))).)))	-27	51.4
GATCGTTATCACGATC ((((((....))))))	-42	52.7
GATCAAGGGATTGATC ((((((....))))))	-26.9	44.8
GATCAAATTGTTGATC ((((((....))))))	-28.3	41.8
CGGCATCGGAAACGACCG (((..(((....))))))	-16.6	34.4
GGTGTCCGAAAGGAAACC (((.(((....))).)))	-27.9	52.7
